{"source": "paper PMC5969509", "about": "(Chemical Science, 2018)", "key": {"KDM4A": {"test_system": "KDM4A", "test": "Biolayer interferometry, binding to KDM4A", "parameters": "species or system human", "settings": "BLI, 3-fold dilution series", "how_it_was_run": "(§1)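 Recombinant protein (tPHD2HisBio or KDM4A) was expressed in E. coli BL21 (DE3) and loaded onto biosensors. Binding was measured by biolayer interferometry as cycles of association and dissociation across a dilution series of test peptide. A DMSO-only sensor included in each run was subtracted to correct for drift, and the traces were fitted globally.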"}, "[1]": {"target": "tPHD2HisBio (catalytic domain of PHD2, residues 181-426) (Homo sapiens, UniProt Q9GZT9)", "sequence (Q9GZT9 181-426)": "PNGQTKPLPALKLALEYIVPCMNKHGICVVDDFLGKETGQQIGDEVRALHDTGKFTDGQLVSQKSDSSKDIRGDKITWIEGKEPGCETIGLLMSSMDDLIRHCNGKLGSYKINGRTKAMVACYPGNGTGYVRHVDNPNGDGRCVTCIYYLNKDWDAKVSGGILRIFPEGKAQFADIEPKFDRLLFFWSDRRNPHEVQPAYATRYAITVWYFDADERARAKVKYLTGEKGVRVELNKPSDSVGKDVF", "test": "Biolayer interferometry, tPHD2HisBio immobilised via C-terminal biotin", "type": "binding", "how_it_was_run": "as §1"}, "tPHD2": {"target": "tPHD2 (Homo sapiens, UniProt Q9GZT9)", "sequence (Q9GZT9 181-426)": "as above", "test": "Biolayer interferometry, tPHD2 immobilised via N-terminal His-tag", "type": "binding", "settings": "BLI; tPHD2 denatured chemically or thermally"}, "[2]": {"target": "catalytic domain of PHD2 (residues 181–426, tPHD2) with N-terminal His-tag and C-terminal biotinylation (tPHD2_(HisBio)) (human) (UniProt Q9GZT9)", "sequence (Q9GZT9 181-426)": "as above", "test": "BLI"}, "[3]": {"target": "catalytic domain of PHD2 (residues 181–426, tPHD2) with N-terminal His-tag and C-terminal biotinylation (tPHD2_(HisBio)) (human) (UniProt Q9GZT9)", "test": "BLI", "remark": "listed apart in the source"}, "PHD1": {"test_system": "PHD1", "test": "3CBt capture", "type": "binding, human", "settings": "protein 10 µM, 3CBt 26 µM, Coomassie SDS-PAGE"}, "PHD2:HIF1-α complex": {"test_system": "PHD2:HIF1-α complex", "test": "3CBt capture of PHD:HIF1-α complex from RCC4 cell lysates", "type": "binding", "settings": "RCC4 cells in hypoxia, 3CBt 52 µM, western blot"}, "PHD3": {"test_system": "PHD3", "test": "3CBt capture", "type": "binding, human", "settings": "3CBt 26 µM"}, "PHD2": {"test_system": "PHD2", "test": "3CBt capture", "type": "binding, human"}}, "note": "Where two headings read alike, the source gives them in different places. Positions of bridges follow the written chain, without caps; N, C: chain ends. Non-standard residues stand in square brackets, D forms with d. Residues, ends and D or L forms follow the SMILES beside them."}
{"molecule": "CC(C)C[C@@H]1NC(=O)[C@H](Cc2c[nH]c3ccccc23)NC(=O)[C@H](C(C)C)NC(=O)[C@@H](Cc2ccc(O)cc2)NC(=O)CSC[C@@H](C(N)=O)NC(=O)[C@H]([C@@H](C)O)NC(=O)[C@H](CCCNC(=N)N)NC(=O)[C@H](CO)NC(=O)[C@H](CC(C)C)NC(=O)[C@H](C(C)C)NC(=O)[C@H](Cc2c[nH]c3ccccc23)NC(=O)[C@H]([C@@H](C)O)NC(=O)[C@H](CC(=O)O)NC(=O)[C@H]([C@@H](C)O)NC1=O", "note": "[3C] ({CH2CO}-[dY]VWLTDTWVLSRTC-NH2; thioether N-14)", "values": [{"measurement": "binding to KDM4A", "setting": "KDM4A", "result": "almost no detectable binding"}, {"measurement": "Kd", "setting": "[1]", "result": 0.00027, "unit": "µM"}, {"measurement": "dissociative half-life t1/2", "setting": "[1]; BLI, C-terminal biotin immobilisation", "result": 1.13, "unit": "h"}, {"measurement": "binding to denatured tPHD2", "setting": "tPHD2", "result": "abolished"}]}
{"molecule": "C-terminal oxygen dependent domain (CODD), a fragment peptide of HIF1-α", "values": [{"measurement": "Kd", "setting": "[2]", "result": 5.2, "unit": "µM"}, {"measurement": "Kd", "setting": "[3]", "result": 6.3, "unit": "µM"}]}
{"molecule": "DYVWL T DT W VL SRTCGSGSGSZ (sidechain bridge or staple) [3CBt]", "values": [{"measurement": "capture of recombinant full length PHD1", "setting": "PHD1", "result": "able to capture"}, {"measurement": "co-purification of HIF1-α and PHDs at endogenous levels", "setting": "PHD2:HIF1-α complex", "result": "could co-purify HIF1-α and PHDs at endogenous levels"}, {"measurement": "capture of endogenous PHD3 from Hep3B cell lysates", "setting": "PHD3; hypoxic conditions, western blot", "result": "able to affinity purify"}, {"measurement": "capture of recombinant full length PHD3", "setting": "PHD3; protein 10 µM, Coomassie SDS-PAGE", "result": "able to capture"}, {"measurement": "capture of endogenous PHD2 from Hep3B cell lysates", "setting": "PHD2; hypoxic (1% O2) Hep3B cells, western blot, 3CBt 13 µM", "result": "could be captured"}, {"measurement": "recovery of recombinant full-length PHD2", "setting": "PHD2; protein 10 µM, 3CBt 26 µM, Coomassie SDS-PAGE", "result": "recovered in a 3CBt-dependent manner"}, {"measurement": "recovery of isolated recombinant tPHD2", "setting": "PHD2; streptavidin magnetic beads, Coomassie SDS-PAGE, tPHD2 100 nM, 3CBt 520 nM", "result": "High levels of tPHD2 recovery"}]}
